Screening results from PubChem BioAssay.
A selection: hits, their analogues and other compounds. The true share with any hit is near 3%.
Ecoli rRNA inh – inhibits bacterial ribosomal RNA function over humanized ribosomes; E. coli WT GFP vs humanized-ribosome RFP mutants, fluorescence, 24 h; stronger effect = lower value; DMSO median 0, no signal -100; GFP signal change (wild-type ribosome), % (concentration not given with the values); 350,000 tested, 1.6% active;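 active = significant combined selectivity score with lowered wild-type GFP, culture density cut under 30%, mutant RFP and density less affected; inactive = any of these conditions unmet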
Cneo AK release – Cryptococcus neoformans lysis via adenylate kinase release; C. neoformans lysis, adenylate kinase release luminescence, 4 h; normalised: neutral wells 0, clomiphene wells 100; AID 651654; lysis activity, % at 15 µM; 360,000 tested, 0.2% active;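 active = mean lysis activity across replicates of at least 80%, whatever share of replicates individually reach that level; inactive = mean lysis activity below 80%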
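Assay system: C. neoformans cells. Amount: yeast cell density of 5 × 10^6 cells/mL. Technique: AK luminescence. Buffer or medium: YPD. Times: static 4 h at 37 °C with compound, 1 h detection. Dosing: single-point compound dose. Read-out: lysis from increased AK signal.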
SIRT5 block – inhibitors of human sirtuin-5 desuccinylase | Purified SirT5, succinyl-peptide AMC, trypsin-coupled fluorescence | inhibition, % at 15 µM | 330,000 tested, 1.1% active; in the data active = inhibition above about 15%
Target sequence (Q9NXA8 whole entry, looked up): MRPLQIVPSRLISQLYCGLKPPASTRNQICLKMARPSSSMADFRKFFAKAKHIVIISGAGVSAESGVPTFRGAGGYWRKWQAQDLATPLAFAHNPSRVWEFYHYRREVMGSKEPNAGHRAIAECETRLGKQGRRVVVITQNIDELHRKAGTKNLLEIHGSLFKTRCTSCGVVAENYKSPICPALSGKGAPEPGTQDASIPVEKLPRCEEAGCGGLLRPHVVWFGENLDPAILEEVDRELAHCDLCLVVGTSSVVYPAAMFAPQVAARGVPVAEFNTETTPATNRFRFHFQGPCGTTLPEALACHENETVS
PGC1a acetyl inh – modulators of PGC1a acetylation; U2OS PGC1a acetylation, AlphaScreen anti-acetyl-lysine; with virally co-expressed GCN5 acetyltransferase; inhibition, % at 15.6 µM; 350,000 tested, 0.17% active;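 active = every replicate shows inhibition of at least 40%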;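 also: 0% = neutral control wells and 100% = positive control wells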
S100A4 MyoIIA – S100A4-myosin IIA interaction inhibition | P26447 | S100A4/TAMRA-MyoIIA peptide fluorescence polarization | inhibition, % at 10.7 µM | 360,000 tested, 0.14% active | AID 652163;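 active = mean inhibition of at least 70% across replicates, with every replicate also reaching that level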
Target sequence (P26447 whole entry, looked up): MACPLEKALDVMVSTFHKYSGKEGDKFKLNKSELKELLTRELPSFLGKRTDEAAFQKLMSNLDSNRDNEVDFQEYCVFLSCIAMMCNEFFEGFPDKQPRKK
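Material: S100A4 monomer protein / Buffer or medium: 50 mM HEPES pH 7.2, 10 mM CaCl2, 100 mM KCl / Times: 5 min incubation before reading / Benchmarks: neutral control DMSO, positive control TFP / Reagent: labelled myosin peptide probe, 5 nM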
Statin myotox sup – suppression of simvastatin myotoxicity | C2C12 myotubes + simvastatin, ATP luminescence, 48 h; scaled: DMSO 0, geranylgeraniol control 100 | 330,000 tested, 0.78% active | rescue of ATP level, % at 7.49 µM;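 active = mean ATP rescue above about 67%, or every replicate alone reaching that limit, limit read from the data, passing the limit was not always enough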;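 also: myotubes were challenged with 10 µM simvastatin during compound exposure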
* = called active by the depositor; ? = inconclusive; · = no result given; ! = a repeat was not active.

SMILES	Ecoli rRNA inh	Cneo AK release	SIRT5 block	PGC1a acetyl inh	S100A4 MyoIIA	Statin myotox sup
CCOc1ccc2ccc(OCC)c(/C=N/n3cnnc3)c2c1	-27*	-2	0	·	-1	-27
O=S(=O)(Nc1ccccc1Cl)c1ccc(-c2ccccn2)s1	-37*	-3	-4	-9	-1	10
O=c1[nH]c(C2CCN(S(=O)(=O)c3ccc4c(c3)OCCO4)CC2)nc2c1nnn2Cc1ccccc1F	-28*	-1	-1	·	-4	15
CC(C)(C)OC(=O)N1CCC[C@H]1C(=O)N1CCC[C@H]1C(=O)NCc1ccc(F)cc1F	0	·	17*	·	-7	·
CCOC(=O)Cc1csc(NC(=O)c2cccc(OC)c2)n1	·	0	·	-1	·	-10
Cn1cccc1/C=C1\SC(=S)N(NC(=O)c2ccccc2O)C1=O	-28*	·	5	1	16	·
O=C1NN(c2ccccc2)C(=O)/C1=C/c1ccc(-c2ccc(C(=O)O)cc2)o1	7	-10	24*	·	-3	20
CC(C)NC(=O)N[C@H]1C=C[C@H](CC(=O)NCCCN(C)C)O[C@H]1CO	0	1	-2	-1	5	-3
C[C@@H]1CN([C@@H](C)CO)C(=O)c2cc(-c3cncnc3)cnc2O[C@@H]1CN(C)C(=O)Cc1ccccc1	6	-2	2	-1	1	-33
COc1ccc(S(=O)(=O)Nc2ccc3c(c2)C(=O)N([C@@H](C)CO)C[C@@H](C)[C@H](CN(C)C(=O)Nc2ccc(F)cc2)OCCCC[C@@H](C)O3)cc1	0	-7	8	9	-19	-5
O=C(NCC[C@@H]1CC[C@@H](NC(=O)C2CCCC2)[C@H](CO)O1)c1cc(Cl)cc(Cl)c1	-6	-3	0	-6	9	-9
O=C1C(Cl)=C(NCCc2ccccc2)C(=O)c2ccccc21	-37*	2	1	4	4	-93
Cc1nc([N+](=O)[O-])c(C(=O)OCc2cccc(Br)c2)n1C	-18*	3	-1	2	15	-4
Fc1ccc(/C=N/N2CCCCC2)c(F)c1	17	1	0	66*	-4	1
O=C(Nc1ccccc1F)Nc1cc(S(=O)(=O)N2CCOCC2)ccc1N1CCCC1	-19*	·	·	-1	4	·
C[C@H]1CN([C@@H](C)CO)C(=O)c2cc(NC(=O)CCCCCC(=O)Nc3ccccc3N)ccc2O[C@H]1CN(C)C(=O)Nc1ccc(C(F)(F)F)cc1	1	52	·	-10	0	41
CCNC(=S)N1CCc2cc(OC)c(OC)cc2C1COc1ccc(F)cc1 (centres undefined)	-31*	-4	-1	2	-8	?
CCCNC(=O)C[C@H]1C[C@H]2c3cc(NC(=O)Nc4ccc(OC)cc4)ccc3O[C@H]2[C@@H](CO)O1	4	90*	6	-1	1	1
C[C@@H]1CCCCO[C@H](CN(C)C(=O)CCCN(C)C)[C@@H](C)CN([C@@H](C)CO)C(=O)c2cc(N(C)C)ccc2O1	-1	-1	16*	8	-51	3
O=C(C[C@H]1CC[C@@H]2[C@H](COC[C@@H](O)CN2C(=O)c2ccc(F)cc2)O1)Nc1ccc(-c2ccccc2)cc1	-9	-3	·	-1	-25	11
C[C@H](CO)N1C[C@H](C)[C@H](CN(C)C(=O)Nc2ccc3c(c2)OCO3)Oc2ccc(NC(=O)Nc3ccc(C(F)(F)F)cc3)cc2CC1=O	-5	-1	·	-5	·	6
O=C(c1ccc(Cl)cc1)N1CCCC(c2ccccc2)=N1	·	5	·	-1	·	80*
O=C(c1cc(-c2cccc(Br)c2)nc2ccccc12)N1CCCC1	-26	-3	-1	-1	-9	-2
Cc1ccc(NC(=O)Nc2ccc3c(c2)N(C)C(=O)CS3)cc1C	-13*	-3	·	-3	1	-4
Fc1ccc(Br)cc1C1C=C(c2ccc(Br)cc2)Nc2ncnn21 (centres undefined)	-30*	-1	-2	2	-10	34
SMILES	Ecoli rRNA inh	Cneo AK release	SIRT5 block	PGC1a acetyl inh	S100A4 MyoIIA	Statin myotox sup
CCCc1c(C)nc(N2CCN(c3ccc(F)cc3)CC2)[nH]c1=O	11	-2	21*	1	3	16
Cc1noc(C)c1NC(=O)Nc1ccc2c(c1)CC(=O)N([C@H](C)CO)C[C@@H](C)[C@@H](CN(C)Cc1ccc(-c3ccccc3)cc1)O2	-2	·	16*	-3	5	16
CC(C)NC(=O)N(C)C[C@@H]1Oc2c(NC(=O)C3CCCCC3)cccc2C(=O)N([C@@H](C)CO)C[C@@H]1C	2	84*	3	·	-7	-21
COc1ccc(NC(=O)Nc2ccc3c(c2)C(=O)N([C@H](C)CO)C[C@@H](C)[C@@H](CN(C)Cc2ccc(C(=O)Nc4ccccc4N)cc2)O3)cc1	1	-3	7	4	10	·
Cc1cc2c3c(c1)C1(SCC(=O)N1c1ccc(F)cc1)C(=O)N3C(C)(C)CC2C (centres undefined)	·	0	·	-59	·	110*
CCCCCCCCN1C(=O)[C@H](CC(=O)NCC2CCCCC2)C[C@@]2(C(=O)OCC)CCC=C12	17	·	22*	·	-14	·
C[C@@H]1CN([C@@H](C)CO)C(=O)Cc2cc(NC(=O)Cn3cnnn3)ccc2O[C@H]1CN(C)Cc1ccc(Cl)c(Cl)c1	-21	50	3	0	2	31
Cc1ccc(S(=O)(=O)N(C)C[C@H]2OCCCC[C@H](C)Oc3ccc(NS(=O)(=O)c4ccc(Cl)cc4)cc3C(=O)N([C@@H](C)CO)C[C@H]2C)cc1	-1	1	26*	7	-2	22
N#C[C@@H]1[C@H](c2ccccc2-c2ccccc2)[C@@H](CO)N1c1ncc(-c2ccccc2)s1	1	·	0	1	3	·
O=C(O)CCCc1ccc2ccc3cccc4ccc1c2c34	-10	-6	0	-5	1	1
CCN(CC)S(=O)(=O)c1ccc(NC(=S)NC(=O)C(C)C)cc1	·	·	-1	·	-3	·
O=C(Nc1nnc(S(=O)(=O)Cc2ccc(F)cc2)s1)c1ccccc1F	-40*	-2	2	2	-2	-36
CNC[C@H]1OCCCC[C@H](C)Oc2ccc(NC(=O)CCCN(C)C)cc2C(=O)N([C@H](C)CO)C[C@@H]1C	5	107*!	3	5	3	10
CNC(=O)C[C@@H]1CC[C@H]2[C@@H](COC[C@@H](O)CN2Cc2ccc(Cl)c(Cl)c2)O1	-9	3	·	5	·	13
CCNC(=O)Nc1ccc2c(c1)C(=O)N(C)[C@H]1CC[C@H](CC(=O)Nc3ccccc3OC)O[C@@H]1CO2	1	·	0	2	51	·
CCCNC(=O)N1CC(=O)N2[C@H](C1)[C@@H](c1ccc(-c3ccccc3)cc1)[C@@H]2CO	1	·	·	·	·	·
C[C@H]1CN([C@@H](C)CO)S(=O)(=O)c2ccc(C#CC3CC3)cc2O[C@@H]1CN(C)C	0	-3	-4	-28	0	14
O=C(OCCc1cc2ccccc2c(=O)o1)c1ccc(C(F)(F)F)cc1	-3	3	·	·	3	5
Cc1ccc(-c2nnc(N3CCN(C(=O)CN4CCOCC4)CC3)c3ccccc23)cc1	·	0	·	·	·	-7
CCN1C(=O)NC2=C(C(=O)c3ccccc32)C1c1ccccc1F (centres undefined)	·	0	·	-3	·	120*
